In ChEMBL document CHEMBL1125418, “Antimycobacterial activity of a series of pyrazinoic acid esters” (1992):
≈ marks a conversion by molar mass, not a printed value.

Experiments:
[1] = test system: Mycobacterium tuberculosis; experiment: (§1) In vitro inhibitory activity against Mycobacterium tuberculosis (strain type-BUR) at pH 5.8; format: functional
Procedure, shortened: (§2)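 Middlebrook 7H10 agar plus 10% OADC at pH 5.8 in compartmented plates, with serial twofold dilutions from 200 to 3.12 µg/mL. Plates were prepared 24–48 h before use and stored at 4 °C. A drug-free compartment was included per isolate. Incubation was 37 °C for 4 weeks. MIC was the lowest level producing 99% (2 log) inhibition of growth.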

[2] = test system: Mycobacterium tuberculosis; experiment: In vitro inhibitory activity against Mycobacterium tuberculosis (strain type-ATCC 35828) at pH 6.6; format: functional
Procedure, shortened: (§3)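 Twofold serial dilutions (200–3.12 µg/mL) in 7H10 agar with 10% OADC enrichment at pH 6.6, in compartmented plates. Plates were stored at 4 °C and used within 24–48 h. A no-drug compartment served as control for each isolate. Plates were incubated for 4 weeks at 37 °C. MIC was the lowest concentration giving 99% (2 log) growth inhibition.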

[3] = test system: Mycobacterium tuberculosis; experiment: In vitro inhibitory activity against Mycobacterium tuberculosis (strain type-ATCC 35828) at pH 5.8; format: functional; procedure, shortened: as §2
Mycobacterium kansasii [4] = experiment: In vitro inhibitory activity against Mycobacterium kansasii (strain type-SWK) at pH 6.6; format: functional
Procedure, shortened: (§4)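 MIC for pyrazinamide-resistant isolate SWK by agar dilution in Middlebrook 7H10 with 10% OADC at pH 6.6. Serial 2-fold dilutions run 200–3.12 µg/mL in compartmented plates prepared 24–48 h in advance and stored at 4 °C. A drug-free control is included. Plates were held at 37 °C for 4 weeks. The endpoint is 99% (2 log) inhibition of growth.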

[5] = test system: Mycobacterium tuberculosis; experiment: In vitro inhibitory activity against Mycobacterium tuberculosis (strain type-H37Rv) at pH 6.6; format: functional
[6] = test system: Mycobacterium tuberculosis; experiment: In vitro inhibitory activity against Mycobacterium tuberculosis (strain type-BUR) at pH 6.6; format: functional; procedure, shortened: as §3
[7] = test system: Mycobacterium tuberculosis; experiment: In vitro inhibitory activity against Mycobacterium tuberculosis (strain type-H37Rv) at pH 5.8; format: functional; procedure, shortened: as §2
Mycobacterium kansasii [8] = experiment: In vitro inhibitory activity against Mycobacterium kansasii (strain type-SWK) at pH 5.8; format: functional
Procedure, shortened: (§5)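 Pyrazinamide-resistant isolate SWK tested on Middlebrook 7H10 agar plus 10% OADC adjusted to pH 5.8. Compartmented plates hold 2-fold dilutions from 200 to 3.12 µg/mL, prepared 24–48 h before use and kept at 4 °C, with a drug-free compartment. Incubation was 37 °C for 4 weeks. MIC is the lowest level causing 99% (2 log) growth inhibition.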

[9] = test system: Mycobacterium tuberculosis; experiment: In vitro activity against Mycobacterium. tuberculosis (strain type-BUR)at pH 6.6; format: functional; procedure, shortened: as §3
[10] = test system: Mycobacterium tuberculosis; experiment: In vitro activity against Mycobacterium. tuberculosis (strain type-ATCC 35828)at pH 6.6; format: functional; procedure, shortened: as §3
Mycobacterium kansasii [11] = experiment: In vitro activity against Mycobacterium. kansasii (strain type-SWK).at pH 5.8; format: functional; procedure, shortened: as §5
Mycobacterium kansasii [12] = experiment: In vitro activity against Mycobacterium. kansasii (strain type-SWK).at pH 6.6; format: functional; procedure, shortened: as §4
[13] = test system: Mycobacterium tuberculosis; experiment: In vitro activity against Mycobacterium. tuberculosis (strain type-H37Rv) at pH 5.8; format: functional; settings: Mycobacterium tuberculosis; read-out: MIC
[14] = test system: Mycobacterium tuberculosis; experiment: In vitro activity against Mycobacterium. tuberculosis (strain type-ATCC 35828)at pH 5.8; format: functional; procedure, shortened: as §2
[15] = test system: Mycobacterium tuberculosis; experiment: In vitro activity against Mycobacterium strain ATCC 35828 (Mycobacterium tuberculosis); format: functional
Procedure, shortened: (§6)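 Agar dilution in compartmented plates of Middlebrook 7H10 agar with 10% OADC, adjusted to pH 5.8 or pH 6.6. Twofold compound dilutions spanned 200–3.12 µg/mL. Plates were made 24–48 h ahead and held at 4 °C. MIC (µg/mL) was the lowest concentration giving 99% (2 log) growth inhibition.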

[16] = test system: Mycobacterium tuberculosis; experiment: In vitro inhibitory activity against Mycobacterium strain BUR (Mycobacterium tuberculosis)
[17] = test system: Mycobacterium tuberculosis; experiment: as §1
[18] = test system: Mycobacterium tuberculosis; experiment: In vitro activity against Mycobacterium strains on DOL (Mycobacterium tuberculosis)
[19] = test system: Mycobacterium tuberculosis; experiment: In vitro inhibitory activity against Mycobacterium tuberculosis (strain type-ATCC 35828)at pH 6.6; format: functional; procedure, shortened: as §3
[20] = test system: Mycobacterium tuberculosis; experiment: In vitro inhibitory activity against Mycobacterium strain DUB (Mycobacterium tuberculosis)
[21] = test system: Mycobacterium tuberculosis; experiment: In vitro inhibitory activity against Mycobacterium strain GLA (Mycobacterium tuberculosis); format: functional; procedure, shortened: as §6
Mycobacterium kansasii [22] = experiment: In vitro activity inhibitory against Mycobacterium. kansasii (strain type-SWK) at pH 5.8; format: functional; procedure, shortened: as §5
Mycobacterium kansasii [23] = experiment: In vitro inhibitory activity inhibitory against Mycobacterium. kansasii (strain type-SWK) at pH 6.6; format: functional; procedure, shortened: as §4
Mycobacterium kansasii [24] = experiment: In vitro activity against Mycobacterium strain SWK (Mycobacterium kansasii); format: functional
Procedure, shortened: (§7)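 Agar dilution MIC against pyrazinamide-resistant clinical isolates on Middlebrook 7H10 agar with 10% OADC at pH 5.8 or pH 6.6. Serial 2-fold dilutions span 200–3.12 µg/mL in compartmented plates made 24–48 h ahead and stored at 4 °C. Each isolate has a drug-free control. Plates were incubated at 37 °C for 4 weeks. MIC is the lowest concentration giving 99% (2 log) growth inhibition.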

[25] = test system: Mycobacterium tuberculosis; experiment: In vitro inhibitory activity against Mycobacterium strain LEL (Mycobacterium tuberculosis); format: functional; procedure, shortened: as §6
[26] = test system: Mycobacterium tuberculosis; experiment: In vitro inhibitory activity against Mycobacterium strain MCQ (Mycobacterium tuberculosis)
[27] = test system: Mycobacterium tuberculosis; experiment: In vitro activity against Mycobacterium strains on SMA (Mycobacterium tuberculosis)
[28] = test system: Mycobacterium tuberculosis; experiment: In vitro inhibitory activity against Mycobacterium strain WOO (Mycobacterium tuberculosis)
[29] = test system: Mycobacterium tuberculosis; experiment: (§8) In vitro activity against Mycobacterium strain DOU (Mycobacterium tuberculosis)
[30] = test system: Mycobacterium tuberculosis; experiment: In vitro inhibitory activity against Mycobacterium strain ING (Mycobacterium tuberculosis); format: functional; procedure, shortened: as §6
Mycobacterium kansasii [31] = experiment: In vitro activity against Mycobacterium strain SCH (Mycobacterium kansasii); format: functional; procedure, shortened: as §7
[32] = test system: Mycobacterium tuberculosis; experiment: In vitro inhibitory activity against Mycobacterium strains on BAK (Mycobacterium tuberculosis)
[33] = test system: Mycobacterium tuberculosis; experiment: In vitro activity against Mycobacterium. tuberculosis (strain type-BUR)at pH 5.8; format: functional; settings: Mycobacterium tuberculosis; read-out: MIC
Mycobacterium kansasii [34] = experiment: In vitro activity against Mycobacterium. kansasii (strain type-SWK) […]; format: functional
[35] = test system: Mycobacterium tuberculosis; experiment: In vitro activity against Mycobacterium strain BAK (Mycobacterium tuberculosis); format: functional; settings: Mycobacterium tuberculosis; read-out: MIC
[36] = test system: Mycobacterium tuberculosis; experiment: In vitro activity against Mycobacterium strain BUR (Mycobacterium tuberculosis); format: functional; procedure, shortened: as §6
[37] = test system: Mycobacterium tuberculosis; experiment: In vitro activity against Mycobacterium strain CES (Mycobacterium tuberculosis); format: functional; procedure, shortened: as §6
[38] = test system: Mycobacterium tuberculosis; experiment: In vitro activity against Mycobacterium strain DOL (Mycobacterium tuberculosis); format: functional
[39] = test system: Mycobacterium tuberculosis; experiment: as §8; format: functional; procedure, shortened: as §6
[40] = test system: Mycobacterium tuberculosis; experiment: In vitro activity against Mycobacterium. tuberculosis (strain type-ATCC 35828) at pH 6.6; format: functional; procedure, shortened: as §3
[41] = test system: Mycobacterium tuberculosis; experiment: In vitro activity against Mycobacterium strain GLA (Mycobacterium tuberculosis); format: functional; settings: Mycobacterium tuberculosis; read-out: MIC
Mycobacterium kansasii [42] = experiment: In vitro activity against Mycobacterium. kansasii (strain type-SWK)at pH 5.8; format: functional; procedure, shortened: as §5
Mycobacterium kansasii [43] = experiment: In vitro activity against Mycobacterium. kansasii (strain type-SWK) pH 6.6; format: functional; procedure, shortened: as §4
[44] = test system: Mycobacterium tuberculosis; experiment: In vitro activity against Mycobacterium. tuberculosis (strain type-H37Rv) at pH 6.6; format: functional; procedure, shortened: as §3
[45] = test system: Mycobacterium tuberculosis; experiment: In vitro activity against Mycobacterium strain ING (Mycobacterium tuberculosis); format: functional; procedure, shortened: as §6
[46] = test system: Mycobacterium tuberculosis; experiment: In vitro activity against Mycobacterium strain LEL (Mycobacterium tuberculosis); format: functional
[47] = test system: Mycobacterium tuberculosis; experiment: In vitro activity against Mycobacterium strain MCQ (Mycobacterium tuberculosis); format: functional; procedure, shortened: as §6
[48] = test system: Mycobacterium tuberculosis; experiment: In vitro activity against Mycobacterium strain SMA (Mycobacterium tuberculosis); format: functional
[49] = test system: Mycobacterium tuberculosis; experiment: In vitro activity against Mycobacterium strain WOO (Mycobacterium tuberculosis); format: functional; procedure, shortened: as §6
[50] = test system: Mycobacterium tuberculosis; experiment: In vitro activity against Mycobacterium strain DUB (Mycobacterium tuberculosis); format: functional; settings: Mycobacterium tuberculosis; read-out: MIC

SMILES: O=C(O)c1cnccn1 [PYRAZINOIC ACID]
- MIC [1]: 50 µg/mL (≈ 403 µM)
- MIC [2]: > 200 µg/mL
- MIC [3]: 100 µg/mL (≈ 806 µM)
- MIC (Mycobacterium kansasii [4]): > 200 µg/mL
- MIC ([5]; Mycobacterium tuberculosis, read-out: MIC): 200 µg/mL (≈ 1610 µM)
- MIC [6]: > 200 µg/mL
- MIC [7]: 50 µg/mL (≈ 403 µM)
- MIC (Mycobacterium kansasii [8]): > 200 µg/mL

SMILES: O=C(Oc1ccc(-c2ccccc2)cc1)c1cnccn1
- MIC [9]: 50 µg/mL (≈ 181 µM)
- MIC [10]: 100 µg/mL (≈ 362 µM)
- MIC (Mycobacterium kansasii [11]): 25 µg/mL (≈ 90.5 µM)
- MIC (Mycobacterium kansasii [12]): 100 µg/mL (≈ 362 µM)
- MIC [13]: 6.25 µg/mL (≈ 22.6 µM)
- MIC [14]: 25 µg/mL (≈ 90.5 µM)

SMILES: NC(=O)c1cnccn1 [PYRAZINAMIDE]
- MIC [15]: > 200 µg/mL
- MIC [16]: 25 µg/mL (≈ 203 µM)
- MIC [17]: 25 µg/mL (≈ 203 µM)
- MIC [18]: 25 µg/mL (≈ 203 µM)
- MIC [3]: > 200 µg/mL
- MIC [19]: > 200 µg/mL
- MIC [20]: 50 µg/mL (≈ 406 µM)
- MIC [21]: 12.5 µg/mL (≈ 102 µM)
- MIC (Mycobacterium kansasii [22]): > 200 µg/mL
- MIC (Mycobacterium kansasii [23]): > 200 µg/mL
- MIC (Mycobacterium kansasii [24]): > 200 µg/mL
- MIC [5]: >200 µg/mL
- MIC [6]: 200 µg/mL (≈ 1620 µM)
- MIC [7]: 12.5 µg/mL (≈ 102 µM)
- MIC [25]: > 200 µg/mL
- MIC [26]: 25 µg/mL (≈ 203 µM)
- MIC [27]: 50 µg/mL (≈ 406 µM)
- MIC [28]: 50 µg/mL (≈ 406 µM)
- MIC [29]: 25 µg/mL (≈ 203 µM)
- MIC [30]: 12.5 µg/mL (≈ 102 µM)
- MIC (Mycobacterium kansasii [31]): > 200 µg/mL
- MIC [32]: 50 µg/mL (≈ 406 µM)

SMILES: O=C(OCCCl)c1cnccn1
- MIC [33]: 6.25 µg/mL (≈ 33.5 µM)
- MIC (Mycobacterium kansasii [34]): 25 µg/mL (≈ 134 µM)
- MIC [14]: 25 µg/mL (≈ 134 µM)

SMILES: O=C(OC(C(F)(F)F)C(F)(F)F)c1cnccn1
- MIC [33]: 100 µg/mL (≈ 365 µM)
- MIC [14]: 200 µg/mL (≈ 730 µM)

SMILES: O=C(OCC(F)(F)F)c1cnccn1
- MIC [15]: 25 µg/mL (≈ 121 µM)
- MIC [35]: 25 µg/mL (≈ 121 µM)
- MIC [36]: 25 µg/mL (≈ 121 µM)
- MIC [33]: 25 µg/mL (≈ 121 µM)
- MIC [37]: 12.5 µg/mL (≈ 60.6 µM)
- MIC [38]: 25 µg/mL (≈ 121 µM)
- MIC [39]: 100 µg/mL (≈ 485 µM)
- MIC [40]: > 200 µg/mL
- MIC [41]: 12.5 µg/mL (≈ 60.6 µM)
- MIC (Mycobacterium kansasii [42]): 100 µg/mL (≈ 485 µM)
- MIC (Mycobacterium kansasii [24]): 200 µg/mL (≈ 970 µM)
- MIC (Mycobacterium kansasii [43]): > 200 µg/mL
- MIC [44]: 100 µg/mL (≈ 485 µM)
- MIC [13]: 25 µg/mL (≈ 121 µM)
- MIC [45]: 25 µg/mL (≈ 121 µM)
- MIC [46]: 50 µg/mL (≈ 243 µM)
- MIC [47]: 25 µg/mL (≈ 121 µM)
- MIC [48]: 25 µg/mL (≈ 121 µM)
- MIC [49]: 25 µg/mL (≈ 121 µM)
- MIC [14]: 25 µg/mL (≈ 121 µM)
- MIC [50]: 25 µg/mL (≈ 121 µM)
- MIC (Mycobacterium kansasii [31]): 25 µg/mL (≈ 121 µM)

SMILES: O=C(OCCBr)c1cnccn1
- MIC [9]: > 200 µg/mL
- MIC [10]: > 200 µg/mL
- MIC (Mycobacterium kansasii [12]): > 200 µg/mL
